The record followed here is ChEMBL document CHEMBL4011629, “New Disubstituted Quindoline Derivatives Inhibiting Burkitt's Lymphoma Cell Proliferation by Impeding c-MYC Transcription” (J Med Chem, 2017).

Calls of active or inactive are those of the source. The rule behind the calls is not given here.

Assay [1] is described as follows: Binding affinity to 5'-FAM labeled duplex DNA (unknown origin) by MST analysis. Put shortly:
(§1)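 The DNA was annealed at 95 °C for 5 min, slowly cooled and held at 4 °C overnight. Ligand was run as a 12-point series, 0–20 μM for Pu27 and up to 200 μM for duplex. MST was measured, and KD was fitted to a Hill model from three replicates.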

The nature of assay [2]: Stabilization of c-Myc Pu27 G-quadruplex DNA (unknown origin) assessed as induction of parallel G-quadruplex formation in absence of K+ ions by CD spectroscopic analysis.
Assay [3] in a line: Binding affinity to 5'-FAM labeled c-Myc Pu27 G-quadruplex DNA (unknown origin) in presence of K+ ions by MST analysis. Put shortly: as §1
Assay [4] can be described thus: Stabilization of c-Myc Pu27 G-quadruplex DNA (unknown origin) assessed as induction of parallel G-quadruplex formation in absence of K+ ions by CD spectroscopic analysis. Put shortly:
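CD spectra: Pu27 at 5 μM in 10 mM Tris-HCl pH 7.4 without or with 100 mM KCl, annealed 95 °C 5 min, slow-cooled, kept at 4 °C overnight, with ligand. Scanned 230–400 in a 4 mm quartz cuvette, 1 nm bandwidth and step, 0.5 s/point; buffer baseline subtracted.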

The nature of assay [5]: Stabilization of 5'-FAM/3'-TAMRA labeled c-Myc Pu22 G-quadruplex DNA (unknown origin) assessed as change in melting temperature at 2 uM by FRET assay. Put shortly: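 FRET melting of FAM/TAMRA-labelled FPu22T (0.2 μM) in 10 mM Tris-HCl pH 7.4 with 2 mM KCl, ligand 2 μM, in a real-time PCR machine. Excitation 470 nm, emission 530 nm, read every 1 °C from 37 to 99 °C after 30 s hold at each step; ΔTm versus probe alone.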

For assay [6], the system named is Raji. In words: Antiproliferative activity against human Raji cells after 48 hrs by MTT assay. The class given is functional, cell-based. Put shortly:
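RAJI cells were seeded at 5 × 10^3 cells per well and treated for 48 h, with a DMSO-matched control. MTT at 0.5 mg/mL was added for 4 h at 37 °C, followed by overnight lysis at 37 °C and absorbance at 570 nm. Each assay was done in triplicate. IC50 came from the dose-dependent percentage survival versus the control.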
Background: Tetrazolium assays rely on reduction of a dye to a coloured formazan, in cell work by metabolically active cells.

Assay [7] can be described thus: Selectivity ratio of Kd for 5'-FAM labeled duplex DNA (unknown origin) to Kd for 5'-FAM labeled c-Myc Pu27 G-quadruplex DNA (unknown origin). Put shortly:
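MST binding: FAM-Pu27 or FAM-duplex oligo at 10 μM in 10 mM Tris-HCl pH 7.4 with 150 mM KCl, annealed 95 °C 5 min, slow-cooled, held 4 °C overnight. Ligand titrated as a 12-point series, 0–20 μM for G4 or up to 200 μM for duplex. KD fitted with Hill model; three replicates.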

In general, ΔTm refers to the change in melting temperature against a reference sample. Regarding `CN1CCN(CCNC(=O)COc2ccc3oc4c(NCCN5CCN(C)CC5)c5ccccc5[n+](C)c4c3c2)CC1`, the result in assay [1], in assay [2], in assay [3] and in assay [4] was Active. Besides, the ΔTm in assay [5] lay in the range of 13.5 to 36.7 °C.
By IC50 is commonly meant the concentration that gives 50% inhibition. On to `CCN(CC)CCNC(=O)COc1ccc2oc3c(NCCN(CC)CC)c4ccccc4nc3c2c1`, for which the result in assay [2], in assay [3] and in assay [4] was Active. The same molecule displayed an IC50 in assay [6] of 1 to 4 µM. In assay [7], the Selectivity ratio fell in the range of 2.9 to 9.7. In addition, the ΔTm in assay [5] fell in the range of 13.5 to 36.7 °C.
`CN(C)CCCCNC(=O)COc1ccc2oc3c(NCCCCN(C)C)c4ccccc4[n+](C)c3c2c1`: the outcome in assay [1], in assay [2], in assay [3] and in assay [4] was Active. In addition, the ΔTm in assay [5] was in the range of 13.5 to 36.7 °C.
Turning to `CN(C)CCNC(=O)COc1ccc2oc3c(NCCN(C)C)c4ccccc4[n+](C)c3c2c1`, the outcome in assay [1], in assay [2], in assay [3] and in assay [4] was Active. Also, the ΔTm in assay [5] fell in the range of 13.5 to 36.7 °C.
With `O=C(COc1ccc2oc3c(NCCN4CCCCC4)c4ccccc4nc3c2c1)NCCN1CCCCC1`, the outcome in assay [2], in assay [3] and in assay [4] was Active. In assay [6], this molecule yielded an IC50 of 1 to 4 µM. For the same molecule, the Selectivity ratio in assay [7] was in the range of 2.9 to 9.7. For the same molecule, in assay [5], the ΔTm was in the range of 13.5 to 36.7 °C.
The Kd is a measure of binding affinity in units of concentration. With `CN(C)CCCNc1c2ccccc2nc2c1oc1cc(OCCCN(C)C)ccc12`, the outcome in assay [2] and in assay [4] was Active. This molecule also yielded an IC50 in assay [6] of 1 to 4 µM. In addition, in assay [3], the Kd lay within 1.3 to 4.9 µM. Moreover, the Selectivity ratio in assay [7] lay within 2.5 to 10.1. In addition, the ΔTm in assay [5] lay in the range of 22.1 to 25.2 °C.
Consider `CN(C)CCCNc1c2ccccc2nc2c1oc1ccc(OCCN(C)C)cc12`, for which the outcome in assay [2] and in assay [4] was Active. Besides, the IC50 in assay [6] is 1 to 4 µM. The Kd in assay [3] lay in the range of 1.3 to 4.9 µM. Also, in assay [7], the Selectivity ratio is 2.5 to 10.1. Moreover, the ΔTm in assay [5] lay in the range of 22.1 to 25.2 °C.
On to `C[n+]1c2ccccc2c(NCCCN2CCOCC2)c2oc3ccc(OCC(=O)NCCCN4CCOCC4)cc3c21`, for which the outcome in assay [1], in assay [2], in assay [3] and in assay [4] was Active. In addition, in assay [5], the ΔTm was determined as 36.1 °C.
As for `CN(C)CCCNc1c2ccccc2nc2c1oc1c(OCCCN(C)C)cccc12`, the result in assay [2] and in assay [4] was Active. The molecule further gave an IC50 in assay [6] of 1 to 4 µM. Moreover, the Kd in assay [3] is 1.3 to 4.9 µM. Moreover, in assay [7], the Selectivity ratio fell in the range of 2.5 to 10.1. In addition, in assay [5], the ΔTm is 13.5 °C.
Turning to `CN(C)CCCNc1c2ccccc2nc2c1oc1ccc(OCCCN(C)C)cc12`, the outcome in assay [2] and in assay [4] was Active. In assay [6], the IC50 lay within 1 to 4 µM. Further, the Kd in assay [3] is 1.3 to 4.9 µM. For the same molecule, the Selectivity ratio in assay [7] was 2.5 to 10.1. Besides, the ΔTm in assay [5] fell in the range of 22.1 to 25.2 °C.
As to `CN(C)CCNc1c2ccccc2[n+](C)c2c1oc1ccc(OCC[N+](C)(C)C)cc12`, the outcome in assay [1], in assay [2], in assay [3] and in assay [4] was Active. In addition, the ΔTm in assay [5] is 33.1 to 36.7 °C.
With `CCN(CC)CCNC(=O)COc1ccc2oc3c(NCCN(CC)CC)c4ccccc4[n+](C)c3c2c1`, the outcome in assay [1], in assay [2] and in assay [4] was Active. For the same molecule, in assay [3], the Kd was found to be 0.8 µM. In addition, the ΔTm in assay [5] lay in the range of 13.5 to 36.7 °C.
In the case of `CN(C)CCNC(=O)COc1ccc2oc3c(NCCN(C)C)c4ccccc4nc3c2c1`, the outcome in assay [2], in assay [3] and in assay [4] was Active. This molecule also had an IC50 in assay [6] of 1 to 4 µM. In addition, the Selectivity ratio in assay [7] fell in the range of 2.9 to 9.7. The ΔTm in assay [5] was in the range of 13.5 to 36.7 °C.
On to `CN(C)CCCNC(=O)COc1ccc2oc3c(NCCCN(C)C)c4ccccc4nc3c2c1`, for which the result in assay [2], in assay [3] and in assay [4] was Active. In addition, the IC50 in assay [6] is 1 to 4 µM. Besides, the Selectivity ratio in assay [7] was in the range of 2.9 to 9.7. Moreover, the ΔTm in assay [5] was found to be 21.2 °C.
Consider `CN(C)CCCNC(=O)COc1ccc2oc3c(NCCCN(C)C)c4ccccc4[n+](C)c3c2c1`, for which the result in assay [1], in assay [2], in assay [3] and in assay [4] was Active. Further, the ΔTm in assay [5] came to 35.6 °C.
Regarding `CN(C)CCCNc1c2ccccc2[n+](C)c2c1oc1ccc(OCCC[N+](C)(C)C)cc12`, the outcome in assay [1], in assay [2], in assay [3] and in assay [4] was Active. The ΔTm in assay [5] is 33.1 to 36.7 °C.
As for `CCN(CC)CCCNC(=O)COc1ccc2oc3c(NCCCN(CC)CC)c4ccccc4[n+](C)c3c2c1`, the outcome in assay [1], in assay [2] and in assay [4] was Active. For the same molecule, the Kd in assay [3] is 0.7 µM. Moreover, the ΔTm in assay [5] lay within 13.5 to 36.7 °C.
Consider `CN(C)CCCNc1c2ccccc2[n+](C)c2c1oc1ccc(OCC[N+](C)(C)C)cc12`, for which the result in assay [1], in assay [2], in assay [3] and in assay [4] was Active. In addition, the ΔTm in assay [5] was 33.1 to 36.7 °C.
In the case of `CN(C)CCCNc1c2ccccc2nc2c1oc1c(OCCN(C)C)cccc12`, the outcome in assay [2] and in assay [4] was Active. The molecule also had an IC50 in assay [6] of 1 to 4 µM. The Kd in assay [3] lay in the range of 1.3 to 4.9 µM. Also, the Selectivity ratio in assay [7] was in the range of 2.5 to 10.1. Besides, in assay [5], the ΔTm stood at 18.6 °C.
As to `CN(C)CCCNc1c2ccccc2nc2c1oc1cc(OCCN(C)C)ccc12`, the outcome in assay [2] and in assay [4] was Active. The molecule also had an IC50 in assay [6] of 1 to 4 µM. Besides, the Kd in assay [3] lay within 1.3 to 4.9 µM. The Selectivity ratio in assay [7] lay within 2.5 to 10.1. Further, the ΔTm in assay [5] was in the range of 22.1 to 25.2 °C.
Consider `C[n+]1c2ccccc2c(NCCN2CCOCC2)c2oc3ccc(OCC(=O)NCCN4CCOCC4)cc3c21`, for which the result in assay [1], in assay [2], in assay [3] and in assay [4] was Active. In assay [5], the ΔTm was 28.4 °C.
As for `CN(C)CCCNc1c2ccccc2[n+](C)c2c1oc1ccc(OCC3CC[N+](C)(C)CC3)cc12`, the outcome in assay [1], in assay [2], in assay [3] and in assay [4] was Active. Also, the ΔTm in assay [5] was 33.1 to 36.7 °C.
For the molecule `CCN(CC)CCCNC(=O)COc1ccc2oc3c(NCCCN(CC)CC)c4ccccc4nc3c2c1`, the outcome in assay [2], in assay [3] and in assay [4] was Active. For the same molecule, the IC50 in assay [6] was in the range of 1 to 4 µM. Besides, in assay [7], the Selectivity ratio lay in the range of 2.9 to 9.7. Moreover, the ΔTm in assay [5] lay within 13.5 to 36.7 °C.
Regarding `C[n+]1c2ccccc2c(NCCCN2CCCCC2)c2oc3ccc(OCC(=O)NCCCN4CCCCC4)cc3c21`, the result in assay [1], in assay [2], in assay [3] and in assay [4] was Active. Moreover, in assay [5], the ΔTm amounted to 35.2 °C.
Turning to `C[n+]1c2ccccc2c(NCCN2CCCCC2)c2oc3ccc(OCC(=O)NCCN4CCCCC4)cc3c21`, the outcome in assay [1], in assay [2], in assay [3] and in assay [4] was Active. In addition, in assay [5], the ΔTm came out at 30 °C.
With `CN(C)CCNc1c2ccccc2nc2c1oc1ccc(OCCN(C)C)cc12`, the outcome in assay [2] and in assay [4] was Active. The IC50 in assay [6] was in the range of 1 to 4 µM. Also, in assay [3], the Kd fell in the range of 1.3 to 4.9 µM. For the same molecule, the Selectivity ratio in assay [7] is 2.5 to 10.1. Further, the ΔTm in assay [5] is 13.5 to 36.7 °C.
